Published values pooled from the literature.
Each line is one published result; the experiments were not run side by side.
CDK2 with cyclin E1: Cyclin-dependent kinase 2, with cyclin E1 (CDK2, Homo sapiens, UniProt P24941)
CDK2: Cyclin-dependent kinase 2 (CDK2, Homo sapiens, UniProt P24941)
CDK2 with cyclin A: Cyclin-dependent kinase 2, with cyclin A (CDK2, Homo sapiens, UniProt P24941)
CDK2 with cyclin E: Cyclin-dependent kinase 2, with cyclin E (CDK2, Homo sapiens, UniProt P24941)

SMILES	target	effect on	mode	technique	measurement	value
O=c1cc(-c2ccccc2)oc2ccc3ccccc3c12	CDK2 with cyclin E1	enzyme activity	inhibitor	ADP detection	IC50	> 10 µM
Cc1cc(Nc2cc3ncccc3c(N[C@@H]3C[C@H]4CC[C@@H](C3)N4CCC#N)n2)n[nH]1	CDK2	binding		competition with immobilised ligand	Kd	0.75 µM
COc1c(C(=O)/C=C(\O)c2ccccc2)ccc2occc12	CDK2 with cyclin E1	enzyme activity	inhibitor	ADP detection	IC50	> 100 µM
O=C(Nc1cc(C2CCCCC2)[nH]n1)c1ccc(Br)cc1	CDK2	thermal stability		DSF	Kd	> 100 µM
C=CC(=O)Nc1ccc(O[C@@H]2CCC[C@@H](Nc3ncc(Cl)c(-c4c[nH]c5ccccc45)n3)C2)cc1	CDK2 with cyclin A	enzyme activity	inhibitor	FRET	IC50	> 10 µM
O=S(=O)(/C=C/c1ccc(C(F)(F)F)cc1)c1ccc(-c2csc(-c3ccccc3)n2)cc1	CDK2	enzyme activity	inhibitor	mobility shift	IC50	26 µM
C=CC(=O)Nc1ccc(N2CCC[C@@H](Nc3ncc(Cl)c(-c4c[nH]c5ccccc45)n3)C2)c(F)c1	CDK2 with cyclin A	enzyme activity	inhibitor	FRET	IC50	4.02 µM
CN(C)CCNS(=O)(=O)c1ccc(N/C=C2\C(=O)Nc3ccccc32)cc1	CDK2	binding			Kd	1.06 µM
OCc1c(-c2ccc(F)cc2)nc2sc3c(n12)CCCC3	CDK2	enzyme activity	inhibitor	mobility shift	IC50	19 µM
c1ccc(CNc2ncnc3nc[nH]c23)cc1	Cyclin-dependent kinase 2, with cyclin A (CDK2, Homo sapiens, UniProt P24941, F80G)	enzyme activity	inhibitor	radiometric	IC50	~1 µM
CN(C)CCNc1nc2ccccc2c2[nH]c3ccccc3c12	CDK2 with cyclin E	enzyme activity	inhibitor	radiometric	IC50	70 µM
COc1cccc(OC)c1CNC(=O)c1ccc2c(c1)C(=NNc1ccc(S(N)(=O)=O)cc1)C(=O)N2	CDK2	binding			Kd	0.0226 µM
CN(C)CCNC1=Nc2ccccc2-c2[nH]c3ccccc3c2C1	CDK2 with cyclin E	enzyme activity	inhibitor	radiometric	IC50	73 µM
CN1CCC(c2c(O)cc(O)c3c(=O)cc(-c4ccccc4)oc23)C(O)C1 (centres unmarked)	CDK2 with cyclin A	enzyme activity	inhibitor		IC50	0.196 µM
